Source: ChEMBL document CHEMBL1129631, “Synthesis and evaluation of aryl-substituted N-(arylethyl)-N-methyl-2-(1-pyrrolidinyl)ethylamines and corresponding arylacetamides for sigma receptor affinity” (J Med Chem, 1996)

How the values were obtained:
[1] = biological target: Sigma 2 receptor; assay: Displacement of [3H]-DTG from Sigma opioid receptor type 2 in rat liver membrane; type: cell membranes
How it was run: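 Liver membranes from male Sprague-Dawley rats (160 μg protein) with 5 nM [3H]DTG plus 1 μM dextralorphan masking σ1 sites. Twelve ligand concentrations (0.05–10 000 nM or 0.5–100 000 nM), 50 mM Tris-HCl pH 8.0, 120 min, 25 °C. Nonspecific binding by 10 μM haloperidol. Filtration and counting. Ki from IC50 by Cheng–Prusoff; 2–3 experiments ± SEM.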

[2] = biological target: Sigma non-opioid intracellular receptor 1 (Cavia porcellus) (UniProt Q60492); assay: Relative affinity for sigma-1 compared to sigma-2 type receptors
Chain of Sigma non-opioid intracellular receptor 1 (Cavia porcellus) (Q60492 whole entry, looked up): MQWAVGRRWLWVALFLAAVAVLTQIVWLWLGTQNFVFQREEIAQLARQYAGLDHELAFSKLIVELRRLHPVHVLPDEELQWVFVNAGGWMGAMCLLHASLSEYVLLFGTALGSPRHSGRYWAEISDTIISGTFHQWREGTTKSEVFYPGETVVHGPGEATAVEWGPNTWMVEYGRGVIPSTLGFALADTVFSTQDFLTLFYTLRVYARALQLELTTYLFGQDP

SMILES | Ki [1] [nM] | Ratio [2]
COc1ccccc1CC(=O)N(C)CCN1CCCC1 | 3170 | –
COc1ccc(CCN(C)CCN2CCCC2)cc1 | 256 | 0.12
COc1cccc(CC(=O)N(C)CCN2CCCC2)c1 | 1110 | 2.8
CN(CCN1CCCC1)C(=O)Cc1cccc([N+](=O)[O-])c1 | 539 | 3
COc1cccc(CCN(C)CCN2CCCC2)c1 | 209 | 0.11
CN(CCN1CCCC1)C(=O)Cc1ccc([N+](=O)[O-])cc1 | 596 | 1.5
COc1ccc(CC(=O)N(C)CCN2CCCC2)cc1 | 1220 | 1.8
CN(CCN1CCCC1)C(=O)Cc1ccccc1[N+](=O)[O-] | 1490 | 0.49

The remaining lines, values ahead:

Ki [1] [nM] | Ratio [2] | SMILES
640 | 0.45 | CN(CCc1ccccc1N)CCN1CCCC1
144 | 0.11 | COc1ccccc1CCN(C)CCN1CCCC1
2240 | 0.26 | CN(CCc1cccc(N)c1)CCN1CCCC1
95.2 | 0.07 | CN(CCc1cccc([N+](=O)[O-])c1)CCN1CCCC1
311 | 0.02 | CN(CCc1ccccc1[N+](=O)[O-])CCN1CCCC1
974 | 0.28 | CN(CCc1ccc(N)cc1)CCN1CCCC1
62.7 | 0.07 | CN(CCc1ccc([N+](=O)[O-])cc1)CCN1CCCC1
